The test system of assay [1] is Rattus norvegicus. Description: Antihypertensive activity against methyl prednisolone acetate-induced hypertension in albino rat assessed as reduction in mean arterial pressure at 20 mg/kg, ip after 1 hr by tail-cuff method. Type of assay: functional, Artery. The arrangement: scale not given: the % may be the effect or the level left. Particulars: route intraperitoneal. A digest of the protocol:
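Rats were albino, 200–250 g, and restrainer-trained for 10 min/day over 1 week. They were made hypertensive with s.c. methyl prednisolone acetate at 20 mg/kg/wk for 2 weeks. Each compound was suspended in 1% CMC and given i.p. at 20 mg/kg. Mean arterial BP was measured 1 h after dosing in conscious animals by CODA tail-cuff. Data are mean ± SEM, analysed by ANOVA and Dunnett test against the hypertensive control.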

The test system of assay [2] is Rattus norvegicus. The experiment in a line: Antihypertensive activity against methyl prednisolone acetate-induced hypertension in albino rat assessed as reduction in mean arterial pressure at 14 mg/kg, ip after 1 hr by tail-cuff method. Type of assay: functional, Artery. The arrangement: scale not given: the % may be the effect or the level left. Particulars: route intraperitoneal. The gist of the method:
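Albino rats of 200–250 g were trained in a restrainer for 10 min daily for 1 week. Hypertension was induced by s.c. methyl prednisolone acetate at 20 mg/kg/wk for 2 weeks, with an untreated control group kept alongside. Drug was given i.p. and mean arterial BP was read 1 h later in conscious rats by CODA tail-cuff. Results are mean ± SEM, compared with the hypertensive control by ANOVA and Dunnett test.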

Structures are written as SMILES.

As for `Cc1ccc(C2=NN(c3n[nH]c(=S)n3-c3ccc(Cl)cc3)C(=O)CC2)cc1`, the Activity in the assay on Rattus norvegicus [1] is 41.84%.
Consider `Cc1ccc(-n2c(N3N=C(c4ccc(Cl)cc4)CCC3=O)n[nH]c2=S)cc1`, for which the Activity in the assay with Rattus norvegicus [1] is reported as 11.53%.
The same measure, in the same setting: under `CCc1ccc(C2=NN(c3n[nH]c(=S)n3-c3ccccc3)C(=O)CC2)cc1` stands 38.88%; under `O=C1CCC(c2ccccc2)=NN1c1n[nH]c(=S)n1-c1ccccc1`, 30.01%.
With `Cc1ccc(-n2c(N3N=C(c4ccccc4)CCC3=O)n[nH]c2=S)cc1`, the Activity with Rattus norvegicus [1] is recorded as 38.83%.
Regarding `CC(C)Cc1ccc(C2=NN(c3n[nH]c(=S)n3-c3ccccc3)C(=O)CC2)cc1`, the Activity in the assay with Rattus norvegicus [1] turned out to be 30.51%.
Take `O=C1CCC(c2ccccc2)=NN1c1n[nH]c(=S)n1-c1ccc(Cl)cc1`: the Activity in the assay with Rattus norvegicus [1] is listed as 24.84%.
In the case of `CCc1ccc(C2=NN(c3n[nH]c(=S)n3-c3ccc(Cl)cc3)C(=O)CC2)cc1`, the Activity with Rattus norvegicus [1] stood at 42.11%.
The same measure, in the same setting: to `Cc1ccc(-n2c(N3N=C(c4ccc(-c5ccccc5)cc4)CCC3=O)n[nH]c2=S)cc1` belongs 13.13%; to `Cc1ccc(C2=NN(c3n[nH]c(=S)n3-c3ccc(C)cc3)C(=O)CC2)cc1`, 31.25%.
The same measure, in the same setting: to `Cc1ccc(-n2c(N3N=C(c4ccc(CC(C)C)cc4)CCC3=O)n[nH]c2=S)cc1` belongs 12.5%; to `O=C1CCC(c2ccc(Cl)cc2)=NN1c1n[nH]c(=S)n1-c1ccccc1`, 12.52%; to `O=C1CCC(c2ccc(-c3ccccc3)cc2)=NN1c1n[nH]c(=S)n1-c1ccccc1`, 10.67%.
In the case of `O=C1CCC(c2ccc(-c3ccccc3)cc2)=NN1c1n[nH]c(=S)n1-c1ccc(Cl)cc1`, the Activity with Rattus norvegicus [1] is 14.37%.
In the case of `CC(C)NCC(O)COc1cccc2ccccc12` (configuration not stated) [PROPRANOLOL], the Activity in the assay with Rattus norvegicus [2] was found to be 41.4%.
On to `COc1ccc(C2=NN(c3n[nH]c(=S)n3-c3ccc(Cl)cc3)C(=O)CC2)cc1`, for which, in the assay on Rattus norvegicus [1], the Activity is 16.09%.
As to `Cc1ccc(C2=NN(c3n[nH]c(=S)n3-c3ccccc3)C(=O)CC2)cc1`, in the assay on Rattus norvegicus [1], the Activity is on record as 27.3%.
For `O=C1CCC(c2ccc(Cl)cc2)=NN1c1n[nH]c(=S)n1-c1ccc(Cl)cc1`, in the assay with Rattus norvegicus [1], the Activity is 11.29%.
For the compound `CC(C)Cc1ccc(C2=NN(c3n[nH]c(=S)n3-c3ccc(Cl)cc3)C(=O)CC2)cc1`, the Activity with Rattus norvegicus [1] is 15.85%.
On the same count and under the same terms, under `COc1ccc(C2=NN(c3n[nH]c(=S)n3-c3ccccc3)C(=O)CC2)cc1` stands 32.48%; under `CCc1ccc(C2=NN(c3n[nH]c(=S)n3-c3ccc(C)cc3)C(=O)CC2)cc1`, 32.97%.
`COc1ccc(C2=NN(c3n[nH]c(=S)n3-c3ccc(C)cc3)C(=O)CC2)cc1`: the Activity in the assay with Rattus norvegicus [1] is given as 40.98%.

For the origin of these results see ChEMBL document CHEMBL1667767, “Triazole incorporated pyridazinones as a new class of antihypertensive agents: design, synthesis and in vivo screening” (2011).
